Article PMC8462008 (Bioorganic & medicinal chemistry, 2021)
“Also recorded” adds a separate entry of the source.

Assays:
[1] = test system: IRF3; assay: IRF3 luciferase reporter assay in RSV-infected A549 cells; assay type: cell-based, human; details: 10 μM
How it was run: (§1)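 A549 cells transfected in triplicate (FuGene 6) with luciferase plasmids carrying NF-κB binding sites (NF-κB-Luc) or the IRF-3 site (PRDIII-I-Luc, IRF-3-Luc). At 20 h post-transfection, cells were infected with RSV long strain, either MOI 1 with 2 h adsorption then virus removed and 10 μM test compound for 15 h, or MOI 5 with 4 h treatment. Cells were lysed for luciferase. Run at least twice; means ± SE.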

[2] = test system: NF-κB; assay: NF-κB luciferase reporter assay in RSV-infected A549 cells; assay type: cell-based, human; details: 10 μM
How it was run: as §1

[3] = test system: RSV-induced cytokines/chemokines; assay: RSV-induced cytokine/chemokine induction in SAECs; assay type: cell-based, human; details: 10 μM, 4 h posttreatment, RSV MOI 5, SAECs supernatant
How it was run: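 Primary human small airway epithelial cells from normal distal lung were infected with RSV long strain at MOI 5. Virus was removed at 2 h and cells were treated with 10 μM test compound. Supernatants were collected at 4 h post-treatment and assayed with a multiplex human cytokine/chemokine bead kit (Bio-Plex) per kit instructions. Run at least twice; means ± SE.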

[4] = test system: RSV; assay: RSV genome copies in infected A549 cells by RT-qPCR; assay type: cell-based, respiratory syncytial virus (RSV long strain); details: 10 μM, RSV MOI 1, A549
How it was run: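 RSV long strain was grown in HEp-2 cells at 37 °C and purified on a sucrose gradient. A549 cells were infected at MOI 1, then treated with 10 μM test compound for 6, 15 or 24 h. Intracellular RSV genome copies were quantified by RT-qPCR at each time point after treatment.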

[5] = test system: RSV viral proteins (P, M, N, F); assay: RSV viral protein expression in A549 cells by western blot; assay type: cell-based, respiratory syncytial virus (RSV long strain); details: 10 μM; for RSV protein expression: 4 h, RSV MOI 5, A549, versus control cells; for expression of viral P, M, N and F proteins: 15 h posttreatment, RSV MOI 1, A549
How it was run: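 A549 cells were infected with RSV long strain, either MOI 1 then 10 μM test compound for 15 h, or MOI 5 then 10 μM for 4 h. Total lysates were resolved by SDS-PAGE and transferred to PVDF. Membranes were blocked in 5% milk/TBS-Tween 20 and probed with biotin-conjugated polyclonal goat anti-RSV or anti-F antibody; β-actin was the loading control.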

[6] = test system: IRF3; assay: RSV-induced IRF3 phosphorylation and nuclear translocation in A549 cells; assay type: cell-based, human; details: 10 μM; for IRF-3 total protein level in the cell: cell lysates at 4 h or 15 h of infection
How it was run: (§2)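 A549 cells, mock or RSV-infected, were treated with 10 μM test compound, either MOI 5 for 4 h or MOI 1 for 15 h. Nuclear extracts were blotted for IRF-3, phospho-IRF3 Ser396, p65, and phospho-p65 Ser276 and Ser536. Total IRF-3 and p65 were measured in whole-cell lysates at 4 h and 15 h. Blots used SDS-PAGE, PVDF and 5% milk block; β-actin was the loading control.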

[7] = test system: p65; assay: RSV-induced p65 phosphorylation and nuclear translocation in A549 cells; assay type: cell-based, human; details: 10 μM; for p65 total protein level in the cell: cell lysates at 4 h or 15 h of infection
How it was run: as §2

[8] = test system: IRF-3; assay: Poly I:C-activated IRF-3 luciferase reporter in HEK-293 cells; assay type: cell-based, human; details: 4 h post-treatment
How it was run: (§3)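 HEK-293 cells were transiently transfected with IRF-3 (Poly I:C line) or NF-κB (Poly I:C and TNF-α lines) luciferase reporter plasmids. At 15 h post-transfection, cells were stimulated by transfection with Poly I:C or by 10 ng/ml TNF-α and treated with test compound. Luciferase activity was read at 4 h post-treatment. Run at least twice; means ± SE.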

[9] = test system: NF-κB; assay: Poly I:C-induced NF-κB luciferase reporter in HEK-293 cells; assay type: cell-based, human; details: 4 h post-treatment
How it was run: as §3

[10] = test system: A549 cells; assay: LDH release cytotoxicity assay; assay type: cell-based, human; details: 10 μM, 15 h
How it was run: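 A549 cells were seeded at 1.5 × 10^4 cells/well for 24 h. The whole medium was then replaced with fresh medium containing 10 μM test compound and 2% FBS; DMSO served as vehicle control. At 15 h, cells were harvested for luminescent LDH-release assay (LDH-Glo kit). Three biological replicates.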

[11] = test system: NF-κB; assay: TNF-α-induced NF-κB luciferase reporter in HEK-293 cells; assay type: cell-based, human; details: 10 ng/ml TNF-α, 4 h post-treatment
How it was run: as §3

[12] = 4 h posttreatment, RSV MOI 5, A549
[13] = 15 h posttreatment, RSV MOI 1, A549
[14] = 4 h posttreatment, RSV MOI 5, nuclear extracts
[15] = 15 h posttreatment, RSV MOI 1, nuclear extracts

Row | SMILES | RSV-induced IRF3 activation (luciferase reporter) [1, 12] | RSV-induced IRF3 activation (luciferase reporter) [1, 13] | RSV-induced NF-κB activation (luciferase reporter) [2, 12] | RSV-induced NF-κB activation (luciferase reporter) [2, 13] | viral genome copies ([4]; 15 h posttreatment) | viral genome copies ([4]; 24 h posttreatment) | RSV-induced IL-6 [3] | RSV-induced MIP-1α [3] | RSV-induced TNF-α [3] | also measured
1 | CCCNc1ccc(NC(=O)c2cc(Cl)ccc2O)c(Cl)c1 [Compound 11] | significantly inhibited | dramatically suppressed | significantly inhibited | dramatically suppressed |  |  |  |  |  | RSV-induced MIP-1β [3]: capable to inhibit
2 | O=C(Nc1ccc(NCc2ccco2)cc1Cl)c1cc(Cl)ccc1O [Compound 22, 5-Chloro-N-(2-chloro-4-((furan-2-ylmethyl)amino)phenyl)-2-hydroxybenzamide] | significantly inhibited | dramatically suppressed | significantly inhibited | dramatically suppressed | significantly decreased | significantly decreased | no suppression; also recorded: enhanced | no suppression | no suppression | RSV protein expression [5]: comparable; expression of viral P, M, N and F proteins [5]: decreased; nuclear translocation of IRF3 ([6]; 4 h posttreatment, RSV MOI 5): significantly decreased; RSV-induced IRF3 phosphorylation at Ser396 [6, 14]: significantly decreased; nuclear translocation of IRF3 ([6]; 15 h posttreatment, RSV MOI 1): significantly decreased; RSV-induced IRF3 phosphorylation at Ser396 [6, 15]: significantly decreased; IRF-3 total protein level in the cell [6]: undetectable or minimal impact; RSV-induced p65 Ser276 phosphorylation ([7]; 4 h posttreatment, RSV MOI 5): not affected; RSV-induced p65 Ser536 phosphorylation ([7]; 4 h posttreatment, RSV MOI 5): suppressed; nuclear translocation of p65 ([7]; 4 h posttreatment, RSV MOI 5): suppressed; RSV-induced p65 Ser276 phosphorylation ([7]; 15 h posttreatment, RSV MOI 1): robustly suppressed; RSV-induced p65 Ser536 phosphorylation ([7]; 15 h posttreatment, RSV MOI 1): robustly suppressed; nuclear translocation of p65 ([7]; 15 h posttreatment, RSV MOI 1): robustly suppressed; p65 total protein level in the cell [7]: undetectable or minimal impact; Poly I:C-activated IRF-3 (luciferase reporter) [8]: suppressed; Poly I:C-induced NF-κB activation (luciferase reporter) [9]: impacted
3 | CS(=O)(=O)CCCn1c(Cn2c(=O)n(CC(F)(F)F)c3ccncc32)cc2cc(Cl)ccc21 [JNJ-53718678, reference compound] |  |  |  |  | did not affect | slightly decreased |  |  |  | 
4 | CCCN(CCC)c1ccc(NC(=O)c2cc(Cl)ccc2O)c(Cl)c1 [Compound 26] | significantly inhibited | dramatically suppressed | significantly inhibited | dramatically suppressed |  |  |  |  | able to inhibit | 
5 | O=C(Nc1ccc(NCc2cccnc2)cc1Cl)c1cc(Cl)ccc1O [Compound 19, 5-Chloro-N-(2-chloro-4-((pyridin-3-ylmethyl)amino)phenyl)-2-hydroxybenzamide] | no suppression | no effect | no suppression | no effect |  |  |  |  |  | RSV-induced cytokines/chemokines (all tested immune mediators) [3]: did not show any inhibitory effect
6 | O=C(Nc1ccc(N2CCOCC2)cc1Cl)c1cc(Cl)ccc1O [Compound 28, 5-Chloro-N-(2-chloro-4-morpholinophenyl)-2-hydroxybenzamide] | significantly inhibited | dramatically suppressed | significantly inhibited | dramatically suppressed |  |  | no suppression | no suppression | no suppression | 
7 | O=C(Nc1ccc([N+](=O)[O-])cc1Cl)c1cc(Cl)ccc1O [Niclosamide] |  |  |  |  |  |  |  |  |  | cell death [10]: about 24%
8 | CC1(Nc2ccc(NC(=O)c3cc(Cl)ccc3O)c(Cl)c2)CCCCC1 [Compound 15, 5-Chloro-N-(2-chloro-4-((1-methylcyclohexyl)amino)phenyl)-2-hydroxybenzamide] | significantly inhibited | suppressed | significantly inhibited | no effect; also recorded: failed to inhibit | significantly decreased | significantly decreased | could inhibit |  | able to inhibit | RSV-induced MIP-1β [3]: capable to inhibit; RSV-induced cytokines/chemokines (all tested immune mediators) [3]: inhibited the induction of all tested immune mediators; RSV protein expression [5]: comparable; expression of viral P, M, N and F proteins [5]: decreased; nuclear translocation of IRF3 ([6]; 4 h posttreatment, RSV MOI 5): significantly decreased; RSV-induced IRF3 phosphorylation at Ser396 [6, 14]: significantly decreased; nuclear translocation of IRF3 ([6]; 15 h posttreatment, RSV MOI 1): significantly decreased; RSV-induced IRF3 phosphorylation at Ser396 [6, 15]: significantly decreased; IRF-3 total protein level in the cell [6]: undetectable or minimal impact; RSV-induced p65 Ser276 phosphorylation ([7]; 4 h posttreatment, RSV MOI 5): not affected; RSV-induced p65 Ser536 phosphorylation ([7]; 4 h posttreatment, RSV MOI 5): suppressed; nuclear translocation of p65 ([7]; 4 h posttreatment, RSV MOI 5): suppressed; RSV-induced p65 Ser276 phosphorylation ([7]; 15 h posttreatment, RSV MOI 1): no effect; RSV-induced p65 Ser536 phosphorylation ([7]; 15 h posttreatment, RSV MOI 1): impaired; nuclear translocation of p65 ([7]; 15 h posttreatment, RSV MOI 1): decreased; p65 total protein level in the cell [7]: undetectable or minimal impact; Poly I:C-activated IRF-3 (luciferase reporter) [8]: suppressed; Poly I:C-induced NF-κB activation (luciferase reporter) [9]: only impacted by compound 22, not 15; TNF-α-activated NF-κB (luciferase reporter) [11]: not impacted
9 | CC(C)Nc1ccc(NC(=O)c2cc(Cl)ccc2O)c(Cl)c1 [Compound 12] | significantly inhibited | dramatically suppressed | significantly inhibited | dramatically suppressed |  |  | no suppression | no suppression | no suppression | 
